Reference: ChEMBL document CHEMBL2331119 (Bioorg Med Chem Lett, 2013)
Active and inactive are the calls of the source. The calls are words filed in the database; no cut-off is given here.

Legend:
[1] = target: Sodium-dependent dopamine transporter (Homo sapiens, UniProt Q01959); experiment: Inhibition of [3H]dopamine uptake at human DAT expressed in COS7 cells after 3 mins by beta-counting; assay type: cell-based, COS-7
[2] = target: Sodium-dependent noradrenaline transporter (Homo sapiens, UniProt P23975); experiment: Inhibition of [3H]dopamine uptake at human NET expressed in COS7 cells after 5 mins by beta-counting; assay type: cell-based, COS-7
Sodium-dependent noradrenaline transporter, sequence (P23975 whole entry): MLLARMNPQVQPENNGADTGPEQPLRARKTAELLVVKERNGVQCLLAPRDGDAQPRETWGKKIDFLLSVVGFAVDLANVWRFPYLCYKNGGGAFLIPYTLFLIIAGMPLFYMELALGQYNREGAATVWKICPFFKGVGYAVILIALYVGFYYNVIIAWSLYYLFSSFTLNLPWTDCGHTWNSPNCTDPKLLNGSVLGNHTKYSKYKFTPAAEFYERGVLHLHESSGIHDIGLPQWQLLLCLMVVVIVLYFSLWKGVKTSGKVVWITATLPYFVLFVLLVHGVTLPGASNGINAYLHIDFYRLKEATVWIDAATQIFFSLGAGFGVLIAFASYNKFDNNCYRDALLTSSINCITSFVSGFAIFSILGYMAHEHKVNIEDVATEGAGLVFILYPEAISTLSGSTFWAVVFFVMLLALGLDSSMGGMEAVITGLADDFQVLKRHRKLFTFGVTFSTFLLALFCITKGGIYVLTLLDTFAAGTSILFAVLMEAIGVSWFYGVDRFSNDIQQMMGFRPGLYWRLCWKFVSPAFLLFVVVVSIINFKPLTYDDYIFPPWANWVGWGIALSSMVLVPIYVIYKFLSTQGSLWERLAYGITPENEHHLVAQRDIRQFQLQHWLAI

[3] = target: T1, Sodium-dependent serotonin transporter (Homo sapiens, UniProt P31645); assay type: cell-based, COS-7
Target sequence in this assay (P31645 whole entry, the tested form may be a part): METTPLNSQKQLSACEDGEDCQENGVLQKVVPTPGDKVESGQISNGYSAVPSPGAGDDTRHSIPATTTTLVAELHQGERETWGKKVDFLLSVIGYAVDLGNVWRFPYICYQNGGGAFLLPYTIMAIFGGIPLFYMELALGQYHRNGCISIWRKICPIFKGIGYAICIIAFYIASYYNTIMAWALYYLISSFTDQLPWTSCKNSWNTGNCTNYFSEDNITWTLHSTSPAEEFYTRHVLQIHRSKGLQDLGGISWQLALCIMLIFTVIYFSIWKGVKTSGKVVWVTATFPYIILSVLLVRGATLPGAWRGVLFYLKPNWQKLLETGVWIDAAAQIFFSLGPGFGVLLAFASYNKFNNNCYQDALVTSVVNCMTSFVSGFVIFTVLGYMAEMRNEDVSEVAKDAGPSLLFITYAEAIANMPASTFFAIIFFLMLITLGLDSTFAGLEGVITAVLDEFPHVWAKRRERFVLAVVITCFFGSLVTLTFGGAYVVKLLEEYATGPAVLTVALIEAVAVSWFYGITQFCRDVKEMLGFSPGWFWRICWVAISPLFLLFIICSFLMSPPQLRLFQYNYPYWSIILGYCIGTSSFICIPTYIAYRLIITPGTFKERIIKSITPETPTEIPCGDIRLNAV

[4] = target: T1, Sodium-dependent serotonin transporter; experiment: Binding affinity to EGFP fused human SERT expressed in HEK293 cells after 1 hr by confocal microscopy in presence of S-citalopram; assay type: cell-based
Summary of the method: (§1)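 Live HEK293 cells stably expressing EGFP-hSERT were incubated 1 h at 37°C with 20 nM rhodamine-labeled ligand. […] Confocal microscopy scored red-channel fluorescence at the cell surface against EGFP (green) distribution. Images are representative of more than 3 individual experiments.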
Target sequence in this assay (P31645 whole entry, looked up, the tested form may be a part): as the sequence (P31645 whole entry, the tested form may be a part) above

[5] = target: T1, Sodium-dependent serotonin transporter; experiment: Binding affinity to EGFP fused human SERT expressed in HEK293 cells after 1 hr by confocal microscopy in presence of 5-HT; assay type: cell-based; summary of the method: as §1
Target sequence in this assay (P31645 whole entry, looked up, the tested form may be a part): as the sequence (P31645 whole entry, the tested form may be a part) above

[6] = target: T1, Sodium-dependent serotonin transporter; experiment: Binding affinity to EGFP fused human SERT expressed in HEK293 cells after 1 hr by confocal microscopy in presence of paroxetine; assay type: cell-based; summary of the method: as §1
Target sequence in this assay (P31645 whole entry, looked up, the tested form may be a part): as the sequence (P31645 whole entry, the tested form may be a part) above

[7] = tested on: COS-7; experiment: Ratio of Ki for human DAT expressed in COS7 cells to Ki for human SERT expressed in COS7 cells; assay type: cell-based
[8] = target: T1, Sodium-dependent serotonin transporter; experiment: Binding affinity to EGFP fused human SERT expressed in HEK293 cells after 1 hr by confocal microscopy; assay type: cell-based; summary of the method: as §1
Target sequence in this assay (P31645 whole entry, looked up, the tested form may be a part): as the sequence (P31645 whole entry, the tested form may be a part) above

[9] = tested on: COS-7; experiment: Ratio of Ki for human NET expressed in COS7 cells to Ki for human SERT expressed in COS7 cells; assay type: cell-based

Sodium-dependent dopamine transporter, sequence (Q01959 whole entry): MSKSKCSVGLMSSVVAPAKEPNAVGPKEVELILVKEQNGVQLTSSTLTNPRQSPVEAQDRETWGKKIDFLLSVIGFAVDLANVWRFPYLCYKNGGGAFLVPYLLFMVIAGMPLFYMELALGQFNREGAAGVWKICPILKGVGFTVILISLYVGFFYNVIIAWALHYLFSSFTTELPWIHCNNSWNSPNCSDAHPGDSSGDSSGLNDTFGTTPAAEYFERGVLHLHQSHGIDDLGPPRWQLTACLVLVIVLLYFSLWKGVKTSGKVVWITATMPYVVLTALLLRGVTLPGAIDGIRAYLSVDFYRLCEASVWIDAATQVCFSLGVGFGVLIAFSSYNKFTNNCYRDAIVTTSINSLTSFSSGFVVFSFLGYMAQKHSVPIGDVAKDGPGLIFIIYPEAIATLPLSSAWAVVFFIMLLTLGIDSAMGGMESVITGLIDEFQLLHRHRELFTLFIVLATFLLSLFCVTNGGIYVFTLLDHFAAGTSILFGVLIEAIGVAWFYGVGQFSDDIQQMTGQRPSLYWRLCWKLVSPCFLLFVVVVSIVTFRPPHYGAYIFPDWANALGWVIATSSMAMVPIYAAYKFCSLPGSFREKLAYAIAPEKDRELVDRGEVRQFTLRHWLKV

Compound | Ki [1] | Ki [2] | Ki [3] | Activity [4] | Activity [5] | Activity [6] | Ratio Ki [7] | Activity [8] | Ratio Ki [9]
CCN(CC)c1ccc2c(-c3ccc(S(=O)(=O)NCCCCCC(=O)NCCN4[C@@H]5CC[C@@H]4[C@@H](C(=O)OC)[C@@H](c4ccc(Cl)c(Cl)c4)C5)cc3S(=O)(=O)[O-])c3ccc(=[N+](CC)CC)cc-3oc2c1 | 0.062 µM | 0.194 µM | 0.392 µM | – | – | – | – | – | –
CCN(CC)c1ccc2c(-c3ccc(S(=O)(=O)NCCCCCC(=O)NCCC(=O)Nc4cccc(-c5ccc6c(c5)COC6(CCCN(C)C)c5ccc(F)cc5)c4)cc3S(=O)(=O)[O-])c3ccc(=[N+](CC)CC)cc-3oc2c1 (stereo not drawn) | 10.9 µM | 11.8 µM | 0.225 µM | inactive | inactive | inactive | 50 | Active | 50
CN(C)CCCC1(c2ccc(F)cc2)OCc2cc(-c3cccc(N)c3)ccc21 (stereo not drawn) | – | – | 0.39 µM | – | – | – | – | – | –
